Data from ChEMBL document CHEMBL1154414, “In vitro and in vivo activities of T-705 against arenavirus and bunyavirus infections” (Antimicrob Agents Chemother, 2007).
Active and inactive are the calls of the source. No cut-off for these calls is given here.

How the values were obtained:
Pichinde virus [1] = test: Antiviral activity against Pichinde virus An 4763 infected Syrian golden hamster assessed as mean serum ALT levels at 15 mg/kg, po twice daily for 7 days administered 4 hrs before viral-challenge measured on day 7 of viral infection; type: functional
Punta Toro virus [2] = test: Antiviral activity against 500 PFU Punta Toro virus Adames infected C57BL/6 mouse assessed as mean day of death at 10 mg/kg, po twice daily for 5 days administered 4 hrs before viral challenge; type: functional
Outline: (§1)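 Groups of 15 mice (25–30 placebo) were inoculated subcutaneously with PTV. Drug in 0.4% carboxymethylcellulose was given by oral gavage twice daily.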

Punta Toro virus [3] = test: Antiviral activity against 500 PFU Punta Toro virus Adames infected C57BL/6 mouse assessed as mean day of death at 200 mg/kg, po twice daily for 5 days administered 4 hrs before viral challenge; type: functional; outline: as §1
Pichinde virus [4] = test: Antiviral activity against Pichinde virus An 4763 infected Syrian golden hamster assessed as mean viral titer per 0.1 g of liver at 60 mg/kg, po twice daily for 7 days administered 4 hrs before viral-challenge measured on day 7 of viral infection; type: functional
La Crosse virus = test: Antiviral activity against La Crosse virus assessed as reduction of 1 log10 unit viral titer yields after 3 to 5 days; type: functional
Pichinde virus [5] = test: Antiviral activity against Pichinde virus An 4763 infected Syrian golden hamster assessed as mean serum ALT levels at 30 mg/kg, po twice daily for 7 days administered 4 hrs before viral-challenge measured on day 7 of viral infection; type: functional
Punta Toro virus [6] = test: Antiviral activity against 500 PFU Punta Toro virus Adames infected C57BL/6 mouse assessed as inhibition of liver damage at 75 mg/kg/day, po twice daily administered 4 hrs before viral challenge measured on day 3 of viral infection; type: functional, organism-based
Outline: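 Mice were infected with PTV subcutaneously and dosed by oral gavage twice daily (0.4% CMC vehicle). Five animals per group (10 placebo) were sacrificed on day 3 or 4. Livers were scored 0–4 for hepatic icterus, where 0 is normal and 4 is maximal yellow coloration.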

Punta Toro virus [7] = test: Antiviral activity against 500 PFU Punta Toro virus Adames infected C57BL/6 mouse assessed as mean viral titer per 0.1 mL of serum at 50 mg/kg, po twice daily administered 4 hrs before viral challenge measured on day 4 of viral infection; type: functional
Outline: (§2)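 Mice were infected subcutaneously with PTV and dosed by oral gavage twice daily; 5 per group (10 placebo) were killed on day 3 or 4. Liver homogenate or serum was serially diluted onto triplicate LLC-MK2 monolayers, and CPE was read 6–8 days later. 50% endpoints gave log10 CCID50 per 0.1 g liver or 0.1 ml serum. Detection range was 2.8–9.5; undetectable samples were assigned <2.8.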

Punta Toro virus [8] = test: Antiviral activity against 500 PFU Punta Toro virus Adames infected C57BL/6 mouse assessed as animals with detectable virus level in serum at 10 mg/kg, po twice daily administered 24 hrs post viral challenge measured on day 3 of viral infection; type: functional
Outline: (§3)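 T-705 was suspended in 0.4% carboxymethylcellulose and given by oral gavage twice daily. Mice were infected subcutaneously with PTV. Five mice per group (10 placebo) were sacrificed on day 3 or 4. Liver homogenate or serum was serially diluted onto triplicate LLC-MK2 monolayers, and CPE was read at 6–8 days. The detection limit was 2.8 log10 CCID50 per 0.1 g liver or 0.1 ml serum.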

Punta Toro virus [9] = test: Antiviral activity against 500 PFU Punta Toro virus Adames infected C57BL/6 mouse assessed as animals with detectable virus level in liver at 30 mg/kg, po twice daily administered 4 hrs before viral challenge measured on day 3 of viral infection; type: functional; outline: as §3
Pichinde virus [10] = test: Antiviral activity against Pichinde virus An 4763 infected Syrian golden hamster assessed as animals with detectable virus level in liver at 30 mg/kg, po twice daily for 7 days administered 4 hrs before viral-challenge measured on day 7 of viral infection; type: functional
Punta Toro virus [11] = test: Antiviral activity against 500 PFU Punta Toro virus Adames infected C57BL/6 mouse assessed as mean viral titer per 0.1 mL of serum at 25 mg/kg, po twice daily administered 4 hrs before viral challenge measured on day 4 of viral infection; type: functional; outline: as §2
Punta Toro virus [12] = test: Antiviral activity against 500 PFU Punta Toro virus Adames infected C57BL/6 mouse assessed as animals with detectable virus level in liver at 10 mg/kg, po twice daily administered 4 hrs before viral challenge measured on day 3 of viral infection; type: functional; outline: as §3
Punta Toro virus [13] = test: Antiviral activity against 500 PFU Punta Toro virus Adames infected C57BL/6 mouse assessed as animals with detectable virus level in serum at 100 mg/kg, po twice daily administered 4 hrs before viral challenge measured on day 4 of viral infection; type: functional; outline: as §3
Punta Toro virus [14] = test: Antiviral activity against 500 PFU Punta Toro virus Adames infected C57BL/6 mouse assessed as mean serum ALT levels at 100 mg/kg, po twice daily administered 4 hrs before viral challenge measured on day 4 of viral infection; type: functional
Outline: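 Subcutaneous PTV infection was followed by oral gavage twice daily with drug suspended in 0.4% CMC. Serum was collected from 5 sacrificed mice per group (10 placebo) on day 3 or 4. ALT activity was measured by kinetic assay, and sham-infected mice set the baselines.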

Pichinde virus [15] = test: Antiviral activity against Pichinde virus An 4763 infected Syrian golden hamster assessed as animals with detectable virus level in serum at 30 mg/kg, po twice daily for 7 days administered 4 hrs before viral-challenge measured on day 7 of viral infection; type: functional
Punta Toro virus [16] = test: Antiviral activity against 500 PFU Punta Toro virus Adames infected C57BL/6 mouse assessed as animals with detectable virus level in liver at 100 mg/kg, po twice daily administered 4 hrs before viral challenge measured on day 4 of viral infection; type: functional; outline: as §3
Punta Toro virus [17] = test: Antiviral activity against Punta Toro virus Adames infected Syrian golden hamster assessed as survival at 15 mg/kg, po twice daily for 6 days administered 4 hrs before viral challenge; type: functional
Punta Toro virus [18] = test: Antiviral activity against 500 PFU Punta Toro virus Adames infected C57BL/6 mouse assessed as mean day of death at 50 mg/kg, po twice daily for 5 days administered 4 hrs before viral challenge; type: functional; outline: as §1
Punta Toro virus [19] = test: Antiviral activity against 500 PFU Punta Toro virus Adames infected C57BL/6 mouse assessed as mean viral titer per 0.1 g of liver at 100 mg/kg, po administered 4 hrs before viral challenge measured on day 4 of viral infection; type: functional; outline: as §2
Punta Toro virus [20] = test: Antiviral activity against Punta Toro virus Adames infected Syrian golden hamster assessed as animals with detectable virus level in liver at 15 mg/kg, po twice daily administered 4 hrs before viral challenge measured on day 4 of viral infection; type: functional
Punta Toro virus [21] = test: Antiviral activity against Punta Toro virus Adames infected Syrian golden hamster assessed as mean viral titer per 0.1 g of liver at 60 mg/kg, po twice daily administered 4 hrs before viral challenge measured on day 4 of viral infection; type: functional
Influenza A virus = test: Antiviral activity against influenza A virus; type: functional, organism-based
Pichinde virus [22] = test: Antiviral activity against Pichinde virus An 4763 infected Syrian golden hamster assessed as survival at 20 mg/kg, po twice daily for 7 days administered 72 hrs post viral-challenge; type: functional
Pichinde virus [23] = test: Antiviral activity against Pichinde virus An 4763 infected Syrian golden hamster assessed as animals with detectable virus level in serum at 40 mg/kg, po twice daily for 7 days administered 4 hrs before viral-challenge measured on day 7 of viral infection; type: functional
Pichinde virus [24] = test: Antiviral activity against Pichinde virus An 4763 infected Syrian golden hamster assessed as survival at 50 mg/kg, po twice daily for 7 days administered 24 hrs post viral-challenge; type: functional, organism-based; set-up: dose 50 mg/kg

Structure (SMILES): NC(=O)c1nc(F)cnc1O [FAVIPIRAVIR]
- Activity (Pichinde virus [1]): 1220 IU/L
- Activity (Punta Toro virus [2]): 5 days
- Activity (Punta Toro virus [3]): 8 days
- log10CCID50 (Pichinde virus [4]): <2.8
- EC90 (La Crosse virus): 7 µM
- Activity (Pichinde virus [5]): 378 IU/L
- Activity (Punta Toro virus [6]): Active
- log10CCID50 (Punta Toro virus [7]): <3.1
- Activity (Punta Toro virus [8]): 100%
- Activity (Punta Toro virus [9]): 0%
- Activity (Pichinde virus [10]): 100%
- log10CCID50 (Punta Toro virus [11]): <3.3
- Activity (Punta Toro virus [12]): 0%
- Activity (Punta Toro virus [13]): 0%
- Activity (Punta Toro virus [14]): 33 IU/L
- Activity (Pichinde virus [15]): 80%
- Activity (Punta Toro virus [16]): 0%
- survival at 15 mg/kg (Punta Toro virus [17]): 50%
- Activity (Punta Toro virus [18]): >21 days
- log10CCID50 (Punta Toro virus [19]): <2.8
- Activity (Punta Toro virus [20]): 100%
- log10CCID50 (Punta Toro virus [21]): <3.4
- EC50 (Influenza A virus): 0.083 µM

Structure (SMILES): NC(=O)c1ncn([C@@H]2O[C@H](CO)[C@@H](O)[C@H]2O)n1 [RIBAVIRIN]
- Efficacy (Pichinde virus [22]): 60%
- Activity (Pichinde virus [23]): 40%
- Activity (Pichinde virus [24]): Active
